According to ChEMBL document CHEMBL3588802, “Thiol activated prodrugs of sulfur dioxide (SO2) as MRSA inhibitors” (Bioorg Med Chem Lett, 2015):
In brackets after ≈: the same amount, converted by molar mass. Activity calls are given as the source filed them. The rule behind the calls is not given here.

Key:
Staphylococcus aureus [1] = test: Antibacterial activity against methicillin-resistant Staphylococcus aureus after 18 to 20 hrs by microbroth dilution method; type: functional
Enterococcus faecalis = test: Antibacterial activity against Enterococcus faecalis after 18 to 20 hrs by microbroth dilution method; type: functional
Escherichia coli = test: Antibacterial activity against Escherichia coli after 18 to 20 hrs by microbroth dilution method; type: functional
Staphylococcus aureus [2] = test: Antibacterial activity against methicillin-sensitive Staphylococcus aureus after 18 to 20 hrs by microbroth dilution method; type: functional
Staphylococcus aureus [3] = test: Antibacterial activity against patient-derived methicillin-resistant Staphylococcus aureus 7386 after 18 to 20 hrs by microbroth dilution method; type: functional
Procedure, shortened: (§1)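 Patient-derived MRSA clinical isolates from the Department of Microbiology, Nizam's Institute of Medical Sciences, Hyderabad. MIC determined by broth dilution.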

Staphylococcus aureus [4] = test: Induction of intracellular oxidative species generation in methicillin-sensitive Staphylococcus aureus 29213 at 0.5 to 8 ug/ml after 1 hr by DCFH2-DA dye-based fluorescence assay; type: functional, organism-based
Procedure, shortened: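 Intracellular oxidative species in S. aureus are read as fluorescence of 2,7-dichlorodihydrofluorescein-diacetate (DCFH2-DA) after exposure to compound.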

Staphylococcus aureus [5] = test: Induction of intracellular thiol depletion in Staphylococcus aureus after 60 mins by monobromobimane-based fluorescence assay relative to control; type: functional, organism-based
[6] = Cytotoxicity against human A549 cells after 72 hrs by MTT assay; type: cell-based
Staphylococcus aureus [7] = test: Antibacterial activity against patient-derived methicillin-resistant Staphylococcus aureus K1 after 18 to 20 hrs by microbroth dilution method; type: functional; procedure, shortened: as §1
Staphylococcus aureus [8] = test: Antibacterial activity against patient-derived methicillin-resistant Staphylococcus aureus 7425 after 18 to 20 hrs by microbroth dilution method; type: functional; procedure, shortened: as §1
Staphylococcus aureus [9] = test: Antibacterial activity against patient-derived methicillin-resistant Staphylococcus aureus 7419 after 18 to 20 hrs by microbroth dilution method; type: functional; procedure, shortened: as §1
Staphylococcus aureus [10] = test: Antibacterial activity against patient-derived methicillin-resistant Staphylococcus aureus B19506 after 18 to 20 hrs by microbroth dilution method; type: functional; procedure, shortened: as §1
[11] = Selectivity index, ratio of GI50 for human A549 cells to MIC for Staphylococcus aureus
Procedure, shortened: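 Selectivity index calculated as GI50 in A549 lung carcinoma cells divided by MIC.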

Staphylococcus aureus [12] = test: Induction of intracellular thiol depletion in Staphylococcus aureus after 60 mins by monobromobimane-based fluorescence assay relative to control

| SMILES | MIC (Staphylococcus aureus [1]) [µg/mL] | MIC (Enterococcus faecalis) [µg/mL] | MIC (Escherichia coli) [µg/mL] | MIC (Staphylococcus aureus [2]) [µg/mL] | also measured |
| --- | --- | --- | --- | --- | --- |
| COc1ccccc1N(C)S(=O)(=O)c1ccc([N+](=O)[O-])cc1[N+](=O)[O-] | 16 (≈ 43.6 µM) | 16 (≈ 43.6 µM) | > 32 | 16 (≈ 43.6 µM) | – |
| COc1ccccc1NS(=O)(=O)c1ccc([N+](=O)[O-])cc1[N+](=O)[O-] | 8 (≈ 22.6 µM) | 16 (≈ 45.3 µM) | > 32 | 8 (≈ 22.6 µM) | – |
| CCCN(c1ccccc1OC)S(=O)(=O)c1ccc([N+](=O)[O-])cc1[N+](=O)[O-] | – | > 32 | > 32 | > 32 | – |
| COc1ccc(CN(CCCN(Cc2ccccc2)S(=O)(=O)c2ccc([N+](=O)[O-])cc2[N+](=O)[O-])S(=O)(=O)c2ccc([N+](=O)[O-])cc2[N+](=O)[O-])cc1 | – | > 32 | > 32 | > 32 | – |
| COc1ccccc1N(CCCN(Cc1ccccc1)S(=O)(=O)c1ccc([N+](=O)[O-])cc1[N+](=O)[O-])S(=O)(=O)c1ccc([N+](=O)[O-])cc1[N+](=O)[O-] | – | – | – | > 32 | – |
| CCCCN(c1ccccc1OC)S(=O)(=O)c1ccc([N+](=O)[O-])cc1[N+](=O)[O-] | – | > 32 | > 32 | > 32 | – |
| C#CCN(Cc1ccccc1)S(=O)(=O)c1ccc([N+](=O)[O-])cc1[N+](=O)[O-] | 4 (≈ 10.7 µM) | 16 (≈ 42.6 µM) | > 32 | 4 (≈ 10.7 µM) | – |
| O=[N+]([O-])c1ccc(S(=O)(=O)N(CCCN(c2ccccc2F)S(=O)(=O)c2ccc([N+](=O)[O-])cc2[N+](=O)[O-])Cc2ccccc2)c([N+](=O)[O-])c1 | – | – | – | > 32 | – |
| CCN(c1ccccc1OC)S(=O)(=O)c1ccc([N+](=O)[O-])cc1[N+](=O)[O-] | 8 (≈ 21 µM) | > 32 | > 32 | 8 (≈ 21 µM) | – |
| C#CCN(c1cccc(OC)c1)S(=O)(=O)c1ccc([N+](=O)[O-])cc1[N+](=O)[O-] | 4 (≈ 10.2 µM) | 8 (≈ 20.4 µM) | > 32 | 4 (≈ 10.2 µM) | MIC (Staphylococcus aureus [3]): 2 µg/mL (≈ 5.11 µM); Activity (Staphylococcus aureus [4]): Active; Activity (Staphylococcus aureus [5]): Dose-dependent effect; GI50 at 72 h [6]: 27 µM; MIC (Staphylococcus aureus [7]): 4 µg/mL (≈ 10.2 µM); MIC (Staphylococcus aureus [8]): 2 µg/mL (≈ 5.11 µM); MIC (Staphylococcus aureus [9]): 4 µg/mL (≈ 10.2 µM); MIC (Staphylococcus aureus [10]): 2 µg/mL (≈ 5.11 µM); Selectivity Index [11]: 5.2 |
| O=[N+]([O-])c1ccc(S(=O)(=O)NCc2ccccc2)c([N+](=O)[O-])c1 | – | – | – | > 16 | – |
| C[C@@H](O)[C@H]1C(=O)N2C(C(=O)O)=C(S[C@@H]3CN[C@H](C(=O)N(C)C)C3)[C@H](C)[C@H]12 [MEROPENEM] | 16 (≈ 41.7 µM) | – | – | – | MIC (Staphylococcus aureus [3]): > 32 µg/mL; MIC (Staphylococcus aureus [7]): 0.5 µg/mL (≈ 1.3 µM); MIC (Staphylococcus aureus [8]): 4 µg/mL (≈ 10.4 µM); MIC (Staphylococcus aureus [9]): 16 µg/mL (≈ 41.7 µM); MIC (Staphylococcus aureus [10]): 1 µg/mL (≈ 2.61 µM) |
| CC(=O)NC[C@H]1CN(c2ccc(N3CCOCC3)c(F)c2)C(=O)O1 [LINEZOLID] | 1 (≈ 2.96 µM) | – | – | – | – |
| CN(Cc1ccccc1)S(=O)(=O)c1ccc([N+](=O)[O-])cc1[N+](=O)[O-] | – | – | – | 8 (≈ 22.8 µM) | – |
| COc1ccc(NS(=O)(=O)c2ccc([N+](=O)[O-])cc2[N+](=O)[O-])cc1 | – | – | – | > 16 | – |
| C#CCN(Cc1cccc(OC)c1)S(=O)(=O)c1ccc([N+](=O)[O-])cc1[N+](=O)[O-] | – | – | – | 16 (≈ 39.5 µM) | – |
| COc1ccccc1N(Cc1ccccc1)S(=O)(=O)c1ccc([N+](=O)[O-])cc1[N+](=O)[O-] | – | > 32 | > 32 | > 32 | – |
| COc1ccc(CNS(=O)(=O)c2ccc([N+](=O)[O-])cc2[N+](=O)[O-])cc1 | – | – | – | > 16 | – |
| COc1cccc(NS(=O)(=O)c2ccc([N+](=O)[O-])cc2[N+](=O)[O-])c1 | 32 (≈ 90.6 µM) | > 32 | > 32 | 16 (≈ 45.3 µM) | – |
| C#CCN(C)S(=O)(=O)c1ccc([N+](=O)[O-])cc1[N+](=O)[O-] | 8 (≈ 26.7 µM) | > 32 | > 32 | 8 (≈ 26.7 µM) | – |

| SMILES | MIC (Staphylococcus aureus [1]) [µg/mL] | MIC (Enterococcus faecalis) [µg/mL] | MIC (Escherichia coli) [µg/mL] | MIC (Staphylococcus aureus [2]) [µg/mL] | also measured |
| --- | --- | --- | --- | --- | --- |
| O=C(O)c1cn(C2CC2)c2cc(N3CCNCC3)c(F)cc2c1=O [CIPROFLOXACIN] | 0.25 (≈ 0.754 µM) | – | ≤ 0.00075 | – | MIC (Staphylococcus aureus [3]): > 4 µg/mL; MIC (Staphylococcus aureus [7]): 0.5 µg/mL (≈ 1.51 µM); MIC (Staphylococcus aureus [8]): > 4 µg/mL; MIC (Staphylococcus aureus [9]): > 4 µg/mL; MIC (Staphylococcus aureus [10]): 32 µg/mL (≈ 96.6 µM) |
| COc1ccc(CN(CCCN(Cc2ccccc2)S(=O)(=O)c2ccc([N+](=O)[O-])cc2[N+](=O)[O-])S(=O)(=O)c2ccc([N+](=O)[O-])cc2[N+](=O)[O-])c(OC)c1 | > 32 | > 32 | > 32 | > 16 | Activity (Staphylococcus aureus [12]): inactive |
| NC[C@H]1O[C@H](O[C@H]2[C@H](O)[C@@H](O[C@H]3O[C@H](CO)[C@@H](O)[C@H](N)[C@H]3O)[C@H](N)C[C@@H]2N)[C@H](N)C[C@@H]1O [TOBRAMYCIN] | > 32 | – | – | – | MIC (Staphylococcus aureus [3]): > 32 µg/mL; MIC (Staphylococcus aureus [7]): 8 µg/mL (≈ 17.1 µM); MIC (Staphylococcus aureus [8]): 1 µg/mL (≈ 2.14 µM); MIC (Staphylococcus aureus [9]): > 32 µg/mL; MIC (Staphylococcus aureus [10]): > 32 µg/mL |
| COc1ccccc1CN(CCCN(Cc1ccccc1)S(=O)(=O)c1ccc([N+](=O)[O-])cc1[N+](=O)[O-])S(=O)(=O)c1ccc([N+](=O)[O-])cc1[N+](=O)[O-] | – | > 32 | > 32 | > 32 | – |
| C#CCN(CC)S(=O)(=O)c1ccc([N+](=O)[O-])cc1[N+](=O)[O-] | 16 (≈ 51.1 µM) | > 32 | > 32 | 16 (≈ 51.1 µM) | Activity (Staphylococcus aureus [12]): inactive |
| COc1ccc(N(CCCN(Cc2ccccc2)S(=O)(=O)c2ccc([N+](=O)[O-])cc2[N+](=O)[O-])S(=O)(=O)c2ccc([N+](=O)[O-])cc2[N+](=O)[O-])cc1 | – | – | – | > 32 | – |
| C#CCN(c1ccccc1OC)S(=O)(=O)c1ccc([N+](=O)[O-])cc1[N+](=O)[O-] | 8 (≈ 20.4 µM) | 8 (≈ 20.4 µM) | > 32 | 4 (≈ 10.2 µM) | – |
| C=CCN(c1cccc(OC)c1)S(=O)(=O)c1ccc([N+](=O)[O-])cc1[N+](=O)[O-] | 8 (≈ 20.3 µM) | 16 (≈ 40.7 µM) | > 32 | 8 (≈ 20.3 µM) | – |
| C#CCN(Cc1ccc(OC)cc1)S(=O)(=O)c1ccc([N+](=O)[O-])cc1[N+](=O)[O-] | 8 (≈ 19.7 µM) | 16 (≈ 39.5 µM) | > 32 | 8 (≈ 19.7 µM) | – |
| O=[N+]([O-])c1ccc(S(=O)(=O)Nc2ccccc2)c([N+](=O)[O-])c1 | – | – | – | 8 (≈ 24.7 µM) | – |
| C=CCN(c1ccccc1OC)S(=O)(=O)c1ccc([N+](=O)[O-])cc1[N+](=O)[O-] | 4 (≈ 10.2 µM) | > 32 | > 32 | 8 (≈ 20.3 µM) | – |
| COc1cccc(N(C)S(=O)(=O)c2ccc([N+](=O)[O-])cc2[N+](=O)[O-])c1 | 4 (≈ 10.9 µM) | 8 (≈ 21.8 µM) | > 32 | 8 (≈ 21.8 µM) | – |
| O=[N+]([O-])c1ccc(S(=O)(=O)N(CCCN(c2ccccc2)S(=O)(=O)c2ccc([N+](=O)[O-])cc2[N+](=O)[O-])Cc2ccccc2)c([N+](=O)[O-])c1 | – | – | – | > 16 | – |
| N#Cc1ccc(NS(=O)(=O)c2ccc([N+](=O)[O-])cc2[N+](=O)[O-])cc1 | – | – | – | > 16 | – |
| O=[N+]([O-])c1ccc(S(=O)(=O)N(CCCO)Cc2ccccc2)c([N+](=O)[O-])c1 | 8 (≈ 20.2 µM) | 32 (≈ 80.9 µM) | > 32 | 16 (≈ 40.5 µM) | – |
| O=[N+]([O-])c1ccc(S(=O)(=O)N(CCCN(Cc2ccccc2)S(=O)(=O)c2ccc([N+](=O)[O-])cc2[N+](=O)[O-])Cc2ccccc2)c([N+](=O)[O-])c1 | – | – | – | > 16 | – |
| CCN1C(=O)C=CC1=O | – | – | – | – | Activity (Staphylococcus aureus [12]): Active |
| CCN(c1cccc(OC)c1)S(=O)(=O)c1ccc([N+](=O)[O-])cc1[N+](=O)[O-] | 8 (≈ 21 µM) | 8 (≈ 21 µM) | > 32 | 8 (≈ 21 µM) | – |
| O=[N+]([O-])c1ccc(S(=O)(=O)Nc2ccc(F)cc2)c([N+](=O)[O-])c1 | – | – | – | 16 (≈ 46.9 µM) | – |
| COc1cccc(N(CCCN(Cc2ccccc2)S(=O)(=O)c2ccc([N+](=O)[O-])cc2[N+](=O)[O-])S(=O)(=O)c2ccc([N+](=O)[O-])cc2[N+](=O)[O-])c1 | – | – | – | > 32 | – |
